Our source for the EC50 values is ChEMBL document CHEMBL1149040, “Two new macrolide sesquiterpene pyridine alkaloids from Maytenus emarginata: emarginatine G and the cytotoxic emarginatine F” (1994).

Holding throughout (assay type): functional
Common to all, as to conditions: read-out: ED50 (the source's name)

The test system of test [1] is KB. In words: Cytotoxicity against human KB cells. In a few lines:
(§1)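 In vitro cytotoxicity against a tumor-cell panel. Panel: KB (nasopharyngeal carcinoma), A-549 (human lung carcinoma), HCT-8 (human colon adenocarcinoma), RPMI-7951 (human melanoma), TE-671 (human medulloblastoma) and P-388 (murine leukemia). The procedure follows published protocols.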

Test [2] relates to A549. In words: Cytotoxicity against human A549 cells. In a few lines:
as §1

In test [3] the test system is HCT-8. In words: Cytotoxicity against human HCT8 cells. In a few lines:
as §1

Test [4] deals with P388. Kind of test: Cytotoxicity against mouse P388 cells. The procedure, abridged: as §1
Test [5] deals with TE-671. Kind of test: Cytotoxicity against human TE671 cells. The procedure, abridged: as §1
In test [6] the test system is RPMI-7951. Kind of test: Cytotoxicity against human RPMI7951 cells. The procedure, abridged:
as §1

Converted amounts (≈) assume the structure as drawn.

Turning to `CC(=O)OC[C@]12[C@H](OC(C)=O)[C@@H](O)[C@@H]3[C@@H](OC(C)=O)[C@@]14O[C@@]3(C)COC(=O)c1cccnc1[C@H](C)[C@H](C)C(=O)O[C@@H]([C@H](OC(=O)c1ccc(=O)n(C)c1)[C@@H]2OC(=O)c1ccccc1)[C@@]4(C)O` [EMARGINATINE F], the EC50 in test [1] was 0.51 µg/mL (≈ 0.555 µM); in test [2] it was 5.5 µg/mL (≈ 5.99 µM); in test [3], 1.29 µg/mL (≈ 1.4 µM); in test [4] it was 0.69 µg/mL (≈ 0.751 µM); in test [5] it was 0.21 µg/mL (≈ 0.229 µM); in test [6], under 0.1 µg/mL.
`C/C=C(\C)C(=O)O[C@H]1[C@@H](OC(=O)c2ccc(=O)n(C)c2)[C@@H]2OC(=O)[C@@H](C)[C@@H](C)c3ncccc3C(=O)OC[C@]3(C)O[C@@]4([C@H](OC(C)=O)[C@H]3[C@@H](OC(C)=O)[C@@H](OC(C)=O)[C@]14COC(C)=O)[C@]2(C)O` [EMARGINATINE G]: the EC50 in test [1], in test [2], in test [3], in test [4], in test [5] and in test [6] was over 10 µg/mL each time.
